The target in assay [1] is T1, Peroxisome proliferator-activated receptor gamma (Homo sapiens) (UniProt P37231).
T1 sequence (whole entry): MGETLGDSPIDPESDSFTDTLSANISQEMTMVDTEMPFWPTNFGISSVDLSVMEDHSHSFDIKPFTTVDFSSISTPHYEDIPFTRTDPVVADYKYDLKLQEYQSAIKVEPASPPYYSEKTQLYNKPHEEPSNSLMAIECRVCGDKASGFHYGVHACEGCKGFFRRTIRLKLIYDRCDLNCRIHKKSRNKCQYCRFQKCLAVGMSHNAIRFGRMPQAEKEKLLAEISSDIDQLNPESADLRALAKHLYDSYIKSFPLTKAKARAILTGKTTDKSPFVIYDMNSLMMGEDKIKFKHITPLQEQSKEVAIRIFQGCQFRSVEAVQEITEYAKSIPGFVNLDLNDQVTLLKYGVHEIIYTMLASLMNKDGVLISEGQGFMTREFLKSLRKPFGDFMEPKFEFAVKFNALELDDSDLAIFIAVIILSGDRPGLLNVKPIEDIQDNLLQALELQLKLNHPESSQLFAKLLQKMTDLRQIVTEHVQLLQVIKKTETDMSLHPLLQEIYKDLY
Put plainly: Stabilization of PPARgamma LBD (unknown origin) assessed as change in melting temperature by differential scanning fluorimetry. (In general: In DSF a fluorescence change marks the thermal transition of the protein.)

The nature of assay [2]: Stabilization of PPARgamma LBD (unknown origin)/FITC-labeled PGC-1alpha (unknown origin) protein-protein interaction assessed as dissociation constant by fluorescence anisotropy assay. Details: species or system Homo sapiens. The gist of the method:
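Fluorescence anisotropy coactivator interaction assay: PPARγ LBD titrated to fluorophore-labelled PGC-1α peptide (10 nM) with DMSO or ligand at 10 µM. n = 3; representative data shown as mean ± s.d.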

Assay [3] concerns the target T1, Peroxisome proliferator-activated receptor gamma (Homo sapiens). The experiment in a line: Stabilization of PPARgamma LBD (unknown origin) assessed as change in melting temperature in presence of GW9662 by differential scanning fluorimetry.
The target is the same in assay [4]. The experiment in a line: Stabilization of PPARgamma LBD (unknown origin) assessed as change in melting temperature in presence of SR16832 by differential scanning fluorimetry.
Assay [5] shares this target. Put plainly: Stabilization of PPARgamma LBD (unknown origin) assessed as melting temperature at 14 uM by differential scanning fluorimetry. A digest of the protocol:
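Differential scanning fluorimetry of PPARγ LBD (3.5 µM) with or without ligand at 14 µM (four equivalents) to obtain melting temperature. n ≥ 3, mean ± s.d.; with vs without compound compared by unpaired t-test.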

Assay [6] has the same target. Put plainly: Binding affinity to PPARgamma LBD (unknown origin) assessed as increase in thermal stability by differential scanning fluorimetry. The conditions noted are these: filed as partial agonist.

Calls of active or inactive are those of the source. The rule behind the calls is not given here.

`O=C(Nc1ccccc1)c1cc([N+](=O)[O-])ccc1Cl`: in assay [1], the thermal shift (ΔTm) worked out at 3.9 °C.
For the molecule `CN(CCOc1ccc(CC2SC(=O)NC2=O)cc1)c1ccccn1` (stereo not given) [ROSIGLITAZONE], the Kd in assay [2] amounted to 370 nM. In addition, the shift in melting temperature (ΔTm) was 0 °C in assay [3] and -0.1 °C in assay [4].
As to `O=C(O)c1ccc(-c2nn(C(=O)c3c(Cl)cccc3C(F)(F)F)c3ccccc23)cc1`, in assay [5], the Tm turned out to be 50.2 °C. The Kd in assay [2] came to 710 nM. In addition, the result in assay [6] was Active. In addition, the thermal shift (ΔTm) in assay [3] is 1.1 °C; in assay [4], -0.6 °C.
For the molecule `COc1ccc2nccc(NC(=O)c3cc([N+](=O)[O-])ccc3Cl)c2c1`, in assay [1], the shift in melting temperature (ΔTm) stood at 4.4 °C.

In general, ΔTm refers to the shift of the melting midpoint relative to a reference. Broadly, the Kd is the equilibrium constant for the complex coming apart.

These data come from ChEMBL document CHEMBL5126597, “Indazole MRL-871 interacts with PPARγ via a binding mode that induces partial agonism” (Bioorg Med Chem, 2022).
